In assay [1] the target is Sodium-dependent dopamine transporter (Rattus norvegicus, UniProt P23977). Briefly: Displacement of [125I]RTI55 from DAT in Sprague-dawley rat striatum by liquid scintillation spectrophotometry. The essentials:
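Membranes from tissue homogenized in 10 vol of 0.32 M sucrose/10 mM sodium phosphate buffer, pH 7.4, and spun three times at 48,000g for 10 min. Cold-Tris filtration used BSA-presoaked GF/B filters, with WF-23 defining non-specific binding.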

Assay [2] deals with Sodium-dependent serotonin transporter (Rattus norvegicus, UniProt P31652). Briefly: Displacement of [3H]citalopram from SERT in Sprague-dawley rat frontal cortex by liquid scintillation spectrophotometry. In kind it is tissue-based. A general note: Displacement assays read how much labelled ligand stays bound in the presence of the test substance.
For another assay, the target named is Transporter (Rattus norvegicus, UniProt Q63380). The assay can be described thus: Displacement of [3H]nisoxetine from Sprague-dawley rat NET by liquid scintillation spectrophotometry.

A value given as a limit tells only on which side of the number the result lay.

Transporter, sequence (Q63380 whole entry): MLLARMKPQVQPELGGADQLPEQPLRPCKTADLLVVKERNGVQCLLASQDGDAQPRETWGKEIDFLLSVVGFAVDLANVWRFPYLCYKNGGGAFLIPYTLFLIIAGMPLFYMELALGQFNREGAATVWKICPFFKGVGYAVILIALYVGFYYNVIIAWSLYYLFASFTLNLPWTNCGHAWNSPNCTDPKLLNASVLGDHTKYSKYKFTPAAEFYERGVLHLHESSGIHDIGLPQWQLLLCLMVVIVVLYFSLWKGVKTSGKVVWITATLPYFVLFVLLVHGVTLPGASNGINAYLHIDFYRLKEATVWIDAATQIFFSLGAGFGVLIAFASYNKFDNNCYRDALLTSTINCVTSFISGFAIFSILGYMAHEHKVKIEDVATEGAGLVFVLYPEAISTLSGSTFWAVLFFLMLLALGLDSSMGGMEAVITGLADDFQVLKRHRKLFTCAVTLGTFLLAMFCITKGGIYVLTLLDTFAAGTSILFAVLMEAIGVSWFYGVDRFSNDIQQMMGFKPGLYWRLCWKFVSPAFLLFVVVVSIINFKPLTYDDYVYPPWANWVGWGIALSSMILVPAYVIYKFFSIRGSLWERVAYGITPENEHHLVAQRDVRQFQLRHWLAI
Sodium-dependent serotonin transporter, sequence (P31652 whole entry): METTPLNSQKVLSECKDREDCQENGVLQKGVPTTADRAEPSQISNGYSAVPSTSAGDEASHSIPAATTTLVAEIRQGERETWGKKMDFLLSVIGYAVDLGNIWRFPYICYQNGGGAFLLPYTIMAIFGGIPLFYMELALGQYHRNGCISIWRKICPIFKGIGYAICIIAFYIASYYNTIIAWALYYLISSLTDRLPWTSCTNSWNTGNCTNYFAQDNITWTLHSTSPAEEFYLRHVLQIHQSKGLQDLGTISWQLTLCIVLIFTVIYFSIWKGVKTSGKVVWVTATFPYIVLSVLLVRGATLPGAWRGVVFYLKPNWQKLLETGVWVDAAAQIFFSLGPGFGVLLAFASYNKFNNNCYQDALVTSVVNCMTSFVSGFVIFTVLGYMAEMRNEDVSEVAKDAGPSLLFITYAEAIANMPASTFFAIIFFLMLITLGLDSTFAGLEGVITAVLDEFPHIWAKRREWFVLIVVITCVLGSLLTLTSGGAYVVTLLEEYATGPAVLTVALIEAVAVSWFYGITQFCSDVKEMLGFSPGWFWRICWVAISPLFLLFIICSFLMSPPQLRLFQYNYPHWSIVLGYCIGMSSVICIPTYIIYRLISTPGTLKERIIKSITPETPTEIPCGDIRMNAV
Sodium-dependent dopamine transporter, sequence (P23977 whole entry): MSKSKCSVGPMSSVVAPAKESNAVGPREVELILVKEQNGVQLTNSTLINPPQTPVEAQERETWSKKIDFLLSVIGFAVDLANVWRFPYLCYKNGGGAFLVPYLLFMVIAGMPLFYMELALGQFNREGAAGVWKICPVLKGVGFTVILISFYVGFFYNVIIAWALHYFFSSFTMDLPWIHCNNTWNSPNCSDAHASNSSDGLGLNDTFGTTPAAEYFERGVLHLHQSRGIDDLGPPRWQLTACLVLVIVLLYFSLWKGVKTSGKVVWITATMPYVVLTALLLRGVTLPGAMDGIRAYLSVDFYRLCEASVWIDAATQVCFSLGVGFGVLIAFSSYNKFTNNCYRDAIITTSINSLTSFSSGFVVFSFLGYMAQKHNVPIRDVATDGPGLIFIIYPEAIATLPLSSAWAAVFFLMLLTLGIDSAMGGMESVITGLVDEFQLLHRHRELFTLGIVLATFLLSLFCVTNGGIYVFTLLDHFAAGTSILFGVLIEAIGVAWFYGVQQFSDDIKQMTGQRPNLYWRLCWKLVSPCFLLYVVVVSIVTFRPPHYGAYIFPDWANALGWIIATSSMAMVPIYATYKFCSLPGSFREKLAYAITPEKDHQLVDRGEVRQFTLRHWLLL

For the compound `CNCC[C@H](c1cccs1)c1cccc2ccccc12`, the IC50 in assay [1] stood at 309 nM. Also, the Ki in assay [2] is 30.2 nM; on Transporter it was 52.1 nM.

As to `CNCC[C@H](c1ccc(Cl)c(Cl)c1)c1cccc2[nH]ccc12`, the concentration for half-maximal inhibition (IC50) in assay [1] worked out at 7.21 nM. Moreover, the inhibition constant Ki in assay [2] came to 1.68 nM; at Transporter it was 95 nM.

On to `CNCCC[C@@H](c1cccs1)c1cccc2ccccc12`, for which the IC50 in assay [1] was 405 nM. For the same compound, the figures for the Ki (in assay [2]; on Transporter) were 9.5 nM and 109 nM, respectively.

On to `CNCCC[C@H](c1cccs1)c1cccc2ccccc12`, for which the IC50 in assay [1] amounted to 466 nM. The Ki in assay [2] turned out to be 39.7 nM; on Transporter it was 7.9 nM.

The compound `CNCCC[C@@H](c1ccc(Cl)c(Cl)c1)c1cccc2ccccc12` returned an IC50 in assay [1] of 209 nM. The Ki in assay [2] is 49.9 nM; at Transporter it was more than 10000 nM.

As to `CNCC[C@H](c1ccc(Cl)c(Cl)c1)c1cccc2ccccc12`, the 50% inhibitory concentration (IC50) in assay [1] was found to be 9.7 nM. For the same compound, the Ki in assay [2] came to 5.3 nM; on Transporter, 1640 nM.

In the case of `CNCCC[C@@H](c1ccc(Cl)c(Cl)c1)c1cccc2[nH]ccc12`, in assay [1], the concentration for half-maximal inhibition (IC50) was 14.3 nM. Besides, the values for the Ki (in assay [2]; at Transporter) were 2.72 nM and 360 nM, respectively.

As for `CNCC[C@H](c1cccs1)c1cccc2[nH]ccc12`, the Ki in assay [2] came to 31.9 nM; on Transporter it was 13.8 nM.

In turn, `CNCCC[C@H](c1cccs1)c1cccc2[nH]ccc12` yielded an IC50 in assay [1] of 318 nM. In addition, the Ki in assay [2] came to 72.9 nM; at Transporter, 9 nM.

In assay [1], `CNCC[C@@H](c1ccc(Cl)c(Cl)c1)c1cccc2ccccc12` showed an IC50 of 35.8 nM. Besides, the inhibitory constant (Ki) was 86 nM in assay [2] and 1630 nM on Transporter.

As to `CNCCC[C@H](c1ccc(Cl)c(Cl)c1)c1cccc2ccccc12`, the IC50 in assay [1] came to 61.2 nM. The Ki in assay [2] is 4.1 nM; at Transporter, 2480 nM.

Turning to `CNCC[C@@H](c1cccs1)c1cccc2ccccc12`, the 50% inhibitory concentration (IC50) in assay [1] was found to be 230 nM. Also, the values for the Ki (in assay [2]; at Transporter) were 12.1 nM and 139 nM, respectively.

`CNCC[C@@H](c1ccc(Cl)c(Cl)c1)c1cccc2[nH]ccc12` registered a concentration for half-maximal inhibition (IC50) in assay [1] of 14.9 nM. The values for the Ki (in assay [2]; on Transporter) were 3.63 nM and 35.4 nM, respectively.

Turning to `CNCC[C@@H](c1cccs1)c1cccc2[nH]ccc12`, the Ki was 166 nM in assay [2] and 102 nM at Transporter.

For `CNCCC[C@@H](c1cccs1)c1cccc2[nH]ccc12`, the IC50 in assay [1] amounted to 957 nM. The Ki in assay [2] came to 271 nM; on Transporter it was 79.7 nM.

As for `CNCCC[C@H](c1ccc(Cl)c(Cl)c1)c1cccc2[nH]ccc12`, in assay [1], the IC50 worked out at 3.8 nM. Moreover, the Ki in assay [2] is 0.82 nM; at Transporter, 4840 nM.

For orientation: IC50 means the concentration that gives 50% inhibition. Read a low IC50 as inhibition by little substance. By Ki is commonly meant the dissociation constant of the complex between target and ligand, obtained from inhibition or displacement.

(Values after ChEMBL document CHEMBL1139307, “1-Naphthyl and 4-indolyl arylalkylamines as selective monoamine reuptake inhibitors” (Bioorg Med Chem Lett, 2009).)
